Assay [1] can be described thus: Ratio of Kapp(NMS)/Kapp(OXO-M). Put shortly:
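Ratio of Kapp values from displacement of [3H]NMS (0.01–1.0 nM, 60 min, 30 °C) and of [3H]oxotremorine-M (0.2-5 nM, HEPES pH 7.4, 40 min, 30 °C) in rat cortical membranes; 2 μM atropine nonspecific; each Kapp occupancy-corrected geometric mean of ≥3 determinations.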

For assay [2], the target named is Muscarinic acetylcholine receptor M3 (Cavia porcellus, UniProt Q8VH26). The experiment in a line: In vitro contraction of guinea pig myenteric plexus preparation (mediated by Muscarinic M3 receptor). The class given is functional. Summed up: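 Distal ileum longitudinal muscle-myenteric plexus strips from male guinea pigs (300-400 g) under 1 g tension in 3 mL Krebs bicarbonate, 37 °C, equilibrated ≥60 min. Isometric contraction read for ≥30 s to clear peak, ≥45 min between compounds; responses as % of 1 μM carbachol maximum. EC50 by nonlinear iterative curve fitting; geometric mean of at least four determinations.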
Sequence of Muscarinic acetylcholine receptor M3 (Q8VH26 whole entry): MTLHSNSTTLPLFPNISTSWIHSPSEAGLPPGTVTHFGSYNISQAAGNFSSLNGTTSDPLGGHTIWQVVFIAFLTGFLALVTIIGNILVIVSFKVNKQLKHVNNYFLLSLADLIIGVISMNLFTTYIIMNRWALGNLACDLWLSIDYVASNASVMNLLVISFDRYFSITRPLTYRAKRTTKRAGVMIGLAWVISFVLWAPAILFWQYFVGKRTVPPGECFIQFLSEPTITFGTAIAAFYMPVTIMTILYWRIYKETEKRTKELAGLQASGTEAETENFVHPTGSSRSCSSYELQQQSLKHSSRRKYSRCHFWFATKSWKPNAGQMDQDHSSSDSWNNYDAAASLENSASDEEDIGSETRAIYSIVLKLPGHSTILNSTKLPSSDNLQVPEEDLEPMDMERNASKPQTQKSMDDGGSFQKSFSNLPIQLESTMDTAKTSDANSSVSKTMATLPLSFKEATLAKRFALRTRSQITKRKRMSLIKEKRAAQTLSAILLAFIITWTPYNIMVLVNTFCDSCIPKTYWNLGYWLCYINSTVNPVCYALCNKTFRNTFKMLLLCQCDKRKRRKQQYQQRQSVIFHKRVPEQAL

Assay [3] deals with T1, Muscarinic acetylcholine receptor (Rattus norvegicus) (UniProt P08482+P08483+P08485+P08911+P10980). Nature of the assay: In vitro ability to displace muscarinic agonist [3H]oxotremorine-M from high affinity state of the receptor in rat cerebral cortical membranes. The class given is cell membranes. The following applies: Membrane. Summed up: (§1)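 Rat cortical P2 membranes washed and resuspended 1/100 (wet w/v) in 20 mM HEPES pH 7.4. [3H]oxotremorine-M at 0.2-5 nM, nonspecific binding with 2 μM atropine; 40 min at 30 °C; filtration on polyethyleneimine-presoaked GF/C filters, saline wash, scintillation counting. Kapp corrected for ligand occupancy; four concentrations in triplicate; geometric mean of ≥3 determinations.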

Assay [4] deals with Muscarinic acetylcholine receptor M3 (Cavia porcellus) (UniProt Q8VH26). Nature of the assay: In vitro evaluation for the relative maximum against Muscarinic M3 receptor compare to carbachol. The class given is functional. Summed up: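 Guinea pig ileum longitudinal muscle-myenteric plexus (male, 300-400 g), 1 g tension, Krebs bicarbonate at 37 °C; isometric tension change measured to peak; maximum response expressed as percentage of that to 1 μM carbachol.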
Sequence of Muscarinic acetylcholine receptor M3 (Cavia porcellus) (Q8VH26 1-587): as the sequence (Q8VH26 whole entry) above

Assay [5] addresses T2, Muscarinic acetylcholine receptor M2 (Homo sapiens) (UniProt P08172).
T2 sequence (whole entry): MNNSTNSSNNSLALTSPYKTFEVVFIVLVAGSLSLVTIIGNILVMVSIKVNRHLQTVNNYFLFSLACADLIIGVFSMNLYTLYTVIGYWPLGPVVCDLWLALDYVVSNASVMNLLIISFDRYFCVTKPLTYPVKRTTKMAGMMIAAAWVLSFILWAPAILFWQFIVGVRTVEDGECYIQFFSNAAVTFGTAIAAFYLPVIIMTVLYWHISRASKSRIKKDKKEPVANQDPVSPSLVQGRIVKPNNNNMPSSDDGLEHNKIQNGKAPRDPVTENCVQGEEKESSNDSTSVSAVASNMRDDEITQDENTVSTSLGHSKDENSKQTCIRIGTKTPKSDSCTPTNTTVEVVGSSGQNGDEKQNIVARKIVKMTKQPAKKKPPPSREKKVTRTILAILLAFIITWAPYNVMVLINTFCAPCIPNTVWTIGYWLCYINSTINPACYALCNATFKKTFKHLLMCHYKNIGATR
The experiment in a line: In Vitro evaluation for the relative maximum against Muscarinic M2 receptor compare to carbachol. The class given is functional. The following applies: Cavia porcellus. Summed up: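 Guinea pig paired atria (male, 300-400 g) in Krebs bicarbonate with 22 mM glucose, 1 g tension, electrically paced (3-4 Hz, 2-3 ms); noncumulative dose-response curves to maximum negative chronotropic effect, ≥45 min apart; maximum response expressed relative to that of carbachol.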

For assay [6], the target named is T3, Muscarinic acetylcholine receptor M1 (Rattus norvegicus, UniProt P08482).
T3 sequence (P08482 whole entry): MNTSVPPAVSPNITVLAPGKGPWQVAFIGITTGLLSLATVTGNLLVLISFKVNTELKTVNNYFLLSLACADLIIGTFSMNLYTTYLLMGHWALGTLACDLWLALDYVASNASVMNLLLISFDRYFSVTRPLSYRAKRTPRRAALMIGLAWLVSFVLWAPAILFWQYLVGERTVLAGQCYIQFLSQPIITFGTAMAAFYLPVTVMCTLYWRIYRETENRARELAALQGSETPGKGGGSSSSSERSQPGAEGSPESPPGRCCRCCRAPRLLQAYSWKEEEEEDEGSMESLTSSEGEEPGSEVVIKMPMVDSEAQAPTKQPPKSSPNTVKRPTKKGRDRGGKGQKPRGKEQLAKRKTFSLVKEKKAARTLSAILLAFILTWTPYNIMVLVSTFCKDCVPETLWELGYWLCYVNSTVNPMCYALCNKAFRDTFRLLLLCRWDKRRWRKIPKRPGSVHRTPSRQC
The experiment in a line: Compound was tested in vitro for depolarizing response on the rat superior cervical ganglion (mediated by Muscarinic M1 receptor). The class given is functional, tissue-based. Put shortly: (§2)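 Responses related to a reference depolarizing response set at 1.0. Agonist concentration raised until response levelled off; EC50 taken as concentration giving half-maximum; at least two determinations, each ganglion from a different rat.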

Assay [7] concerns the target T1, Muscarinic acetylcholine receptor (Rattus norvegicus). Nature of the assay: In vitro ability to displace [3H]N-methylscopolamine from the muscarinic receptor in rat cerebral cortical membranes. The format is cell membranes. Summed up: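 Rat (250-300 g) cerebral cortex crude synaptosomal-mitochondrial membranes (sucrose homogenate, 1000g then 17000g spins). [3H]NMS at 0.01–1.0 nM, nonspecific binding with 2 μM atropine; 60 min at 30 °C; GF/B filtration, saline rinses, scintillation counting. Kapp corrected for ligand occupancy; four concentrations in triplicate; geometric mean of ≥3 separate determinations.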

Assay [8] has as its target T4, Muscarinic acetylcholine receptor M2 (Homo sapiens, UniProt P08172).
T4 sequence (P08172 whole entry): T2 sequence (whole entry)
Nature of the assay: In vitro negative chronotropic effect on electrically driven guinea pig atria(mediated by Muscarinic M2 receptor). The following applies: target entry is the homologue from another species. The format is functional, Cavia porcellus. Summed up:
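Paired atria from male guinea pigs (300-400 g) under 1 g tension in Krebs bicarbonate with 22 mM glucose, paced by field stimulation (3-4 Hz, 2-3 ms). After 60 min equilibration, noncumulative dose-response curves for negative chronotropy, each application held to maximum effect; ≥45 min between curves. EC50 from geometric mean of at least two determinations.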

For assay [9], the target named is T5, Muscarinic acetylcholine receptor M1 (Rattus norvegicus) (UniProt P08482).
T5 sequence (whole entry): T3 sequence (P08482 whole entry)
The experiment in a line: In vitro evaluation for the relative maximum against Muscarinic M1 receptor compare to muscarine. The class given is functional. Summed up:
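Maximum depolarizing response determined by raising agonist concentration until plateau, expressed relative to muscarine; responses related to a reference depolarization set at 1.0; ganglia each from a different rat.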

Assay [10] concerns the target T1, Muscarinic acetylcholine receptor (Rattus norvegicus). The experiment in a line: In vitro ability to displace [3H]oxotremorine-M from the muscarinic receptor in rat cerebral cortical membranes. The format is cell membranes. Put shortly: as §1
The target in assay [11] is T3, Muscarinic acetylcholine receptor M1. Nature of the assay: Compound was tested in vitro for depolarizing response on the rat superior cervical ganglion (mediated by Muscarinic M1 receptor. The class given is functional, tissue-based. Put shortly: as §2

The text below walks through data of ChEMBL document CHEMBL1125396, “Synthesis and in vitro biological profile of all four isomers of the potent muscarinic agonist 3-(3-methyl-1,2,4-oxadiazol-5-yl)-1-azabicyclo[2.2.1]heptane” (J Med Chem, 1992).

Each structure is given as a SMILES string.

As to `Cc1noc([C@@H]2CN3CC[C@@H]2C3)n1`, the Ratio in [1] worked out at 1200. Also, the EC50 in assay [2] is 2.4 nM; in assay [6], 7 nM; in [8] it was 3.3 nM. For the same compound, the results for the K app in assay [3] and in assay [7] were 0.32 nM and 370 nM, respectively. Moreover, the RM in [4] worked out at 0.97; in assay [5], 0.94; in [9] it was 1.16.
Take `Cc1noc([C@H]2CN3CC[C@H]2C3)n1`: the Ratio in assay [1] stood at 1200. Moreover, the EC50 in assay [2] was 0.045 nM; in [6] it was 2.4 nM; in assay [8], 0.039 nM. The values for the RM in [4], in assay [5] and in [9] were 0.91, 0.91 and 0.94, respectively. Also, the figures for the K app in assay [10] and in [7] were 0.027 nM and 32 nM, respectively.
In the case of `C[N+](C)(C)CCOC(N)=O`, the Ratio in assay [1] was 4500. Besides, the values for the K app in assay [10] and in assay [7] were 4.9 nM and 22000 nM, respectively.
`Cc1noc([C@H]2CN3CC[C@@H]2C3)n1`: the Ratio in assay [1] is 1400. For the same compound, the half-maximal effective concentration (EC50) in assay [2] was found to be 16 nM; in assay [11] it was 90 nM; in assay [8], 19 nM. Moreover, the RM in [4] turned out to be 0.93; in assay [5] it was 0.96; in assay [9], 0.76. Besides, the results for the K app in [10] and in [7] were 1.6 nM and 2200 nM, respectively.

The EC50 is the concentration needed to bring the measured effect to its halfway point. Low values mean a more potent agent, high ones a less potent agent.
